# Measurements from ChEMBL document CHEMBL3271939, “Studies of antitumor agents. 1. Resolution of racemic 1-(tetrahydro-2-furanyl)-k-fluorouracil into the R and S isomers and examination of the biological activities of the isomers” (J Med Chem, 1977).
# Assays:
# Rattus norvegicus [1] = assay: Toxicity in Donryu rat allografted with rat Yoshida cells assessed as body weight at 90 mg/kg, ip administered daily for 7 days starting 24 hrs after tumor inoculation measured on 10th day post-tumor inoculation (reference value: 53 gms); format: organism-based; design: dose 90 mg/kg, route intraperitoneal; conditions: in vivo
# In short: (§1)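 Male Donryu rats (120 ± 5 g) inoculated s.c. in inguinal region with 5×10^6 AH-130 carcinoma or Yoshida sarcoma cells per rat; drug 90 mg/kg i.p. daily for 7 days starting 24 h later; six animals per group. Body weight and tumor weight measured on day 10 after inoculation; tumor weight compared with untreated control group to give % inhibition.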
# [2] = Antitumor activity against rat AH-130 cells allografted in Donryu rat assessed as tumor weight at 90 mg/kg, ip administered daily for 7 days starting 24 hrs after tumor inoculation measured on 10th day post-tumor inoculation (reference value: 4.73 +/- 1.19 gms); format: functional; conditions: route intraperitoneal; in short: as §1
# Staphylococcus aureus = assay: Antibacterial activity against Staphylococcus aureus ATCC 6538P assessed as growth inhibition after 24 hrs by plate dilution method; format: functional
# In short: (§2)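 MIC determined by standard plate dilution in defined medium […], plates incubated 37 °C for 24 h.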
# Klebsiella pneumoniae = assay: Antibacterial activity against Klebsiella pneumoniae ATCC 10031 assessed as growth inhibition after 24 hrs by plate dilution method; format: functional; conditions: ATCC 10031, 24 h; in short: as §2
# [3] = Antitumor activity against rat AH-130 cells allografted in Donryu rat assessed as inhibition of tumor growth at 90 mg/kg, ip administered daily for 7 days starting 24 hrs after tumor inoculation measured on 10th day post-tumor inoculation; format: functional; conditions: route intraperitoneal, read-out: TGI; in short: as §1
# Micrococcus luteus = assay: Antibacterial activity against Sarcina lutea ATCC 9341 assessed as growth inhibition after 24 hrs by plate dilution method; format: functional; conditions: ATCC 9341, 24 h; in short: as §2
# [4] = Drug metabolism in mouse liver microsomes assessed as fluorouracil release by measuring antibacterial activity against Staphylococcus aureus 209P at 200 ug after 4 hrs by thin layer cup method; format: ADME
# In short: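 Mouse liver microsome fraction suspended in 10 mM phosphate buffer pH 7.4 with 1.15% KCl (equivalent to 25% homogenate); 0.8 mL suspension plus 200 µg isomer in 1 mL, no NADPH, 37 °C for 4 h. Unchanged substrate removed by CHCl3 extraction; released FU in neutralized aqueous layer quantified by antibacterial activity against S. aureus 209P, thin-layer-cup method.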
# Brevundimonas diminuta = assay: Antibacterial activity against Pseudomonas diminuta IAM 1513 assessed as growth inhibition after 24 hrs by plate dilution method; format: functional; conditions: IAM 1513, 24 h; in short: as §2
# [5] = Drug metabolism in mouse liver microsomes assessed as fluorouracil release by measuring antibacterial activity against Staphylococcus aureus 209P at 200 ug after 4 hrs by thin layer cup method in presence of NADPH; format: ADME
# In short: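 Mouse liver microsomes in 10 mM phosphate buffer pH 7.4, 1.15% KCl (25% homogenate equivalent); 0.8 mL suspension, 0.1 mL of 50 mM NADPH stock, 200 µg isomer, made to 1 mL; 37 °C, 4 h. After CHCl3 extraction of unchanged substrate, FU in neutralized aqueous phase bioassayed against S. aureus 209P by thin-layer-cup method.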
# Escherichia coli = assay: Antibacterial activity against Escherichia coli NIHJ assessed as growth inhibition after 24 hrs by plate dilution method; format: functional; in short: as §2
# Rattus norvegicus [6] = assay: Toxicity in Donryu rat allografted with rat AH-130 cells assessed as body weight at 90 mg/kg, ip administered daily for 7 days starting 24 hrs after tumor inoculation measured on 10th day post-tumor inoculation (reference value: 64.1 gms); format: organism-based; design: dose 90 mg/kg, route intraperitoneal; conditions: in vivo; in short: as §1
# YOSHIDA [7] = assay: Antitumor activity against rat Yoshida cells allografted in Donryu rat assessed as tumor weight at 90 mg/kg, ip administered daily for 7 days starting 24 hrs after tumor inoculation measured on 10th day post-tumor inoculation (reference value: 3.65 +/- 0.60 gms); format: functional; conditions: route intraperitoneal; in short: as §1
# Bacillus subtilis = assay: Antibacterial activity against Bacillus subtilis ATCC 6633 assessed as growth inhibition after 24 hrs by plate dilution method; format: functional; conditions: ATCC 6633, 24 h; in short: as §2
# Micrococcus flavus = assay: Antibacterial activity against Micrococcus flavus ATCC 10240 assessed as growth inhibition after 24 hrs by plate dilution method; format: functional; conditions: ATCC 10240, 24 h; in short: as §2
# Proteus vulgaris = assay: Antibacterial activity against Proteus vulgaris IFO 3045 assessed as growth inhibition after 24 hrs by plate dilution method; format: functional; conditions: IFO 3045, 24 h; in short: as §2
# YOSHIDA [8] = assay: Antitumor activity against rat Yoshida cells allografted in Donryu rat assessed as inhibition of tumor growth at 90 mg/kg, ip administered daily for 7 days starting 24 hrs after tumor inoculation measured on 10th day post-tumor inoculation; format: functional; conditions: route intraperitoneal, read-out: TGI; in short: as §1
Compound,Activity (Rattus norvegicus [1]) [g],Activity [2] [g],MIC (Staphylococcus aureus) [µM],MIC (Klebsiella pneumoniae) [µM],inhibition in vivo at 90 mg/kg [3] [%],MIC (Micrococcus luteus) [µM],Drug metabolism [4] [µg/mL],MIC (Brevundimonas diminuta) [µM],Drug metabolism [5] [µg/mL],MIC (Escherichia coli) [µM],Activity (Rattus norvegicus [6]) [g],Activity (YOSHIDA [7]) [g],MIC (Bacillus subtilis) [µM],MIC (Micrococcus flavus) [µM],MIC (Proteus vulgaris) [µM],inhibition in vivo at 90 mg/kg (YOSHIDA [8]) [%]
O=c1[nH]c(=O)n([C@H]2CCCO2)cc1F,42,1.82,12,> 1000,61.5,6,0.51,> 1000,10.32,> 1000,40.2,2.42,780,750,> 1000,33.7
O=c1[nH]c(=O)n([C@@H]2CCCO2)cc1F,39.3,1.33,12,> 1000,71.9,12,0.72,> 1000,13.16,> 1000,33,2.17,> 1000,375,> 1000,40.6
O=c1[nH]c(=O)n(C2CCCO2)cc1F (racemic) [TEGAFUR],33.2,2.3,12,> 1000,51.4,12,,> 1000,,> 1000,33,2.23,780,750,> 1000,38.9
O=c1[nH]cc(F)c(=O)[nH]1 [FLUOROURACIL],,,0.0723,601,,0.0723,,> 1000,,18.6,,,4.62,0.00425,18.5,
